Values joined by “and” are separate entries in the source; they are usually repeats but may differ in a detail not shown here. Equal entries are not always repeated.
Key:
[1] = tested on: Rattus norvegicus; test: Distribution of the [125I]-labeled compound in heart tissue of female Fischer 344 rat 5 min after intravenous administration. Value in the parentheses is ratio of distribution in heart and blood; format: ADME, organism-based; conditions: in vivo
In short: (§1)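 Radioiodinated ([125I]) fatty acid formulated in 6% bovine serum albumin solution (10% EtOH), passed through a 0.22-µm filter, injected into a lateral tail vein of female Fischer 344 rats. Tissues taken at set times post-injection; radioactivity expressed as percent injected dose/g tissue (mean, range), with heart:blood ratio calculated from heart and blood values.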

[2] = tested on: Rattus norvegicus; test: Distribution of the [125I]-labeled compound in heart tissue of female Fischer 344 rat 120 min after intravenous administration. Value in the parentheses is ratio of distribution in heart and blood; format: ADME, organism-based; conditions: in vivo, 2 h; in short: as §1
[3] = tested on: Rattus norvegicus; test: Distribution of the [125I]-labeled compound in heart tissue of female Fischer 344 rat 1 day after intravenous administration.; format: ADME, organism-based; conditions: in vivo, 24 h
In short: (§2)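 Tissues were sampled at the stated times after injection. Radioactivity is expressed as mean (range) percent injected dose/g tissue. Heart:blood ratios were calculated from these tissue values.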

[4] = tested on: Rattus norvegicus; test: Distribution of the [125I]-labeled compound in heart tissue of female Fischer 344 rat 1 hr after intravenous administration.; format: ADME, organism-based; conditions: in vivo; in short: as §2
[5] = tested on: Rattus norvegicus; test: Distribution of the [125I]-labeled compound in heart tissue of female Fischer 344 rat 2 hr after intravenous administration.; format: ADME, organism-based; conditions: in vivo; in short: as §2
[6] = tested on: Rattus norvegicus; test: Distribution of the [125I]-labeled compound in heart tissue of female Fischer 344 rat 30 min after intravenous administration.; format: ADME, organism-based; conditions: in vivo, 0.5 h; in short: as §2
[7] = tested on: Rattus norvegicus; test: Distribution of the [125I]-labeled compound in heart tissue of female Fischer 344 rat 4 hr after intravenous administration.; format: ADME, organism-based; conditions: in vivo; in short: as §2
[8] = tested on: Rattus norvegicus; test: Distribution of the [125I]-labeled compound in heart tissue of female Fischer 344 rat 5 min after intravenous administration.; format: ADME, organism-based; conditions: in vivo; in short: as §2
[9] = tested on: Rattus norvegicus; test: Distribution of the [125I]-labeled compound in kidney of female Fischer 344 rat 1 day after intravenous administration.; format: ADME, organism-based; conditions: in vivo, 24 h; in short: as §2
[10] = tested on: Rattus norvegicus; test: Distribution of the [125I]-labeled compound in blood of female Fischer 344 rat 1 day after intravenous administration.; format: ADME, organism-based; conditions: in vivo, 24 h; in short: as §2
[11] = tested on: Rattus norvegicus; test: Distribution of the [125I]-labeled compound in blood of female Fischer 344 rat 1 hr after intravenous administration.; format: ADME, organism-based; conditions: in vivo; in short: as §2
[12] = tested on: Rattus norvegicus; test: Distribution of the [125I]-labeled compound in blood of female Fischer 344 rat 2 hr after intravenous administration.; format: ADME, organism-based; conditions: in vivo; in short: as §2
[13] = tested on: Rattus norvegicus; test: Distribution of the [125I]-labeled compound in blood of female Fischer 344 rat 30 min after intravenous administration.; format: ADME, organism-based; conditions: in vivo, 0.5 h; in short: as §2
[14] = tested on: Rattus norvegicus; test: Distribution of the [125I]-labeled compound in blood of female Fischer 344 rat 4 hr after intravenous administration.; format: ADME, organism-based; conditions: in vivo; in short: as §2
[15] = tested on: Rattus norvegicus; test: Distribution of the [125I]-labeled compound in blood of female Fischer 344 rat 5 min after intravenous administration.; format: ADME, organism-based; conditions: in vivo; in short: as §2
[16] = tested on: Rattus norvegicus; test: Ratio of the distribution of [125I]-labeled compound in heart/blood of female Fischer 344 rat 4 hr after intravenous administration.; format: ADME, organism-based; conditions: other tissue; in short: as §2
[17] = tested on: Rattus norvegicus; test: Ratio of the distribution of [125I]-labeled compound in heart/blood of female Fischer 344 rat 5 min after intravenous administration.; format: ADME, organism-based; conditions: in vivo; in short: as §2
[18] = tested on: Rattus norvegicus; test: Distribution of the [125I]-labeled compound in kidney of female Fischer 344 rat 1 hr after intravenous administration.; format: ADME, organism-based; conditions: in vivo; in short: as §2
[19] = tested on: Rattus norvegicus; test: Distribution of the [125I]-labeled compound in kidney of female Fischer 344 rat 2 hr after intravenous administration.; format: ADME, organism-based; conditions: in vivo; in short: as §2
[20] = tested on: Rattus norvegicus; test: Distribution of the [125I]-labeled compound in kidney of female Fischer 344 rat 30 min after intravenous administration.; format: ADME, organism-based; conditions: in vivo, 0.5 h; in short: as §2
[21] = tested on: Rattus norvegicus; test: Distribution of the [125I]-labeled compound in kidney of female Fischer 344 rat 4 hr after intravenous administration.; format: ADME, organism-based; conditions: in vivo; in short: as §2
[22] = tested on: Rattus norvegicus; test: Distribution of the [125I]-labeled compound in kidney of female Fischer 344 rat 5 min after intravenous administration.; format: ADME, organism-based; conditions: in vivo; in short: as §2
[23] = tested on: Rattus norvegicus; test: Distribution of the [125I]-labeled compound in liver of female Fischer 344 rat 1 day after intravenous administration.; format: ADME, organism-based; conditions: in vivo, 24 h; in short: as §2
[24] = tested on: Rattus norvegicus; test: Distribution of the [125I]-labeled compound in liver of female Fischer 344 rat 1 hr after intravenous administration.; format: ADME, organism-based; conditions: in vivo; in short: as §2
[25] = tested on: Rattus norvegicus; test: Distribution of the [125I]-labeled compound in liver of female Fischer 344 rat 2 hr after intravenous administration.; format: ADME, organism-based; conditions: in vivo; in short: as §2
[26] = tested on: Rattus norvegicus; test: Distribution of the [125I]-labeled compound in liver of female Fischer 344 rat 30 min after intravenous administration.; format: ADME, organism-based; conditions: in vivo, 0.5 h; in short: as §2
[27] = tested on: Rattus norvegicus; test: Distribution of the [125I]-labeled compound in liver of female Fischer 344 rat 4 hr after intravenous administration.; format: ADME, organism-based; conditions: in vivo; in short: as §2
[28] = tested on: Rattus norvegicus; test: Distribution of the [125I]-labeled compound in liver of female Fischer 344 rat 5 min after intravenous administration.; format: ADME, organism-based; conditions: in vivo; in short: as §2
[29] = tested on: Rattus norvegicus; test: Distribution of the [125I]-labeled compound in lungs of female Fischer 344 rat 1 day after intravenous administration.; format: ADME, organism-based, Lung; conditions: in vivo, 24 h; in short: as §2
[30] = tested on: Rattus norvegicus; test: Distribution of the [125I]-labeled compound in lungs of female Fischer 344 rat 1 hr after intravenous administration.; format: ADME, organism-based, Lung; conditions: in vivo; in short: as §2
[31] = tested on: Rattus norvegicus; test: Distribution of the [125I]-labeled compound in lungs of female Fischer 344 rat 5 min after intravenous administration.; format: ADME, organism-based, Lung; conditions: in vivo; in short: as §2
[32] = tested on: Rattus norvegicus; test: Distribution of the [125I]-labeled compound in thyroid of female Fischer 344 rat 1 day after intravenous administration.; format: ADME, organism-based, Thyroid gland; conditions: in vivo, 24 h; in short: as §2
[33] = tested on: Rattus norvegicus; test: Distribution of the [125I]-labeled compound in thyroid of female Fischer 344 rat 1 hr after intravenous administration.; format: ADME, organism-based, Thyroid gland; conditions: in vivo; in short: as §2
[34] = tested on: Rattus norvegicus; test: Distribution of the [125I]-labeled compound in thyroid of female Fischer 344 rat 2 hr after intravenous administration.; format: ADME, organism-based, Thyroid gland; conditions: in vivo; in short: as §2
[35] = tested on: Rattus norvegicus; test: Distribution of the [125I]-labeled compound in thyroid of female Fischer 344 rat 30 min after intravenous administration.; format: ADME, organism-based, Thyroid gland; conditions: in vivo, 0.5 h; in short: as §2
[36] = tested on: Rattus norvegicus; test: Distribution of the [125I]-labeled compound in thyroid of female Fischer 344 rat 4 hr after intravenous administration.; format: ADME, organism-based, Thyroid gland; conditions: in vivo; in short: as §2
[37] = tested on: Rattus norvegicus; test: Distribution of the [125I]-labeled compound in thyroid of female Fischer 344 rat 5 min after intravenous administration.; format: ADME, organism-based, Thyroid gland; conditions: in vivo; in short: as §2
[38] = tested on: Rattus norvegicus; test: Ratio of the distribution of [125I]-labeled compound in heart/blood of female Fischer 344 rat 1 hr after intravenous administration.; format: ADME, organism-based; conditions: other tissue; in short: as §2
[39] = tested on: Rattus norvegicus; test: Ratio of the distribution of [125I]-labeled compound in heart/blood of female Fischer 344 rat 2 hr after intravenous administration.; format: ADME, organism-based; conditions: other tissue; in short: as §2
[40] = tested on: Rattus norvegicus; test: Distribution of the [125I]-labeled compound in lungs of female Fischer 344 rat 30 min after intravenous administration.; format: ADME, organism-based, Lung; conditions: in vivo, 0.5 h; in short: as §2
[41] = tested on: Rattus norvegicus; test: Ratio of the distribution of [125I]-labeled compound in heart/blood of female Fischer 344 rat 1 day after intravenous administration.; format: ADME, organism-based; conditions: other tissue, 24 h; in short: as §2

Structure (SMILES): O=C(O)CCCCC[Te]CCCCCCCCC/C=C/I
- Injected dose/g tissue [1]: 3.5%
- Injected dose/g tissue [2]: 2.9%

Structure (SMILES): O=C(O)CCCCCCCCCCC[Te]CCC/C=C/I
- Injected dose/g tissue [1]: 1.5%
- Injected dose/g tissue [2]: 1%

Structure (SMILES): O=C(O)CCC[Te]CCCCCCCCCCC/C=C/I
- Injected dose/g tissue [1]: 3.9%
- Injected dose/g tissue [2]: 3.6%

Structure (SMILES): O=C(O)CCCCCCC[Te]CCCCCCC/C=C/I
- Injected dose/g tissue [1]: 4.8%
- Injected dose/g tissue [2]: 3.9%

Structure (SMILES): O=C(O)CCCCCCCCCCCCCCC/C=C/I
- Injected dose/g tissue [3]: 0.32%
- Injected dose/g tissue [4]: 2.09%
- Injected dose/g tissue [5]: 1.72%
- Injected dose/g tissue [6]: 2.69%
- Injected dose/g tissue [7]: 0.94%
- Injected dose/g tissue [8]: 3.17%
- Injected dose/g tissue [9]: 0.32%
- Injected dose/g tissue [10]: 0.07%
- Injected dose/g tissue [11]: 0.28%
- Injected dose/g tissue [12]: 0.28%
- Injected dose/g tissue [13]: 0.4%
- Injected dose/g tissue [14]: 0.27%
- Injected dose/g tissue [15]: 0.3%
- Heart/blood ratio [16]: 3.5
- ratio [17]: 10.6 and 6.7
- Injected dose/g tissue [18]: 0.62%
- Injected dose/g tissue [19]: 0.63%
- Injected dose/g tissue [20]: 0.7%
- Injected dose/g tissue [21]: 0.55%
- Injected dose/g tissue [22]: 0.82%
- Injected dose/g tissue [23]: 0.6%
- Injected dose/g tissue [24]: 4.83%
- Injected dose/g tissue [25]: 4.04%
- Injected dose/g tissue [26]: 7.81%
- Injected dose/g tissue [27]: 3.08%
- Injected dose/g tissue [28]: 8.65%
- Injected dose/g tissue [29]: 0.59%
- Injected dose/g tissue [30]: 0.82%
- Injected dose/g tissue [31]: 1.02%
- Injected dose/g tissue [32]: 350%
- Injected dose/g tissue [33]: 27.18%
- Injected dose/g tissue [34]: 61%
- Injected dose/g tissue [35]: 20.88%
- Injected dose/g tissue [36]: 153%
- Injected dose/g tissue [37]: 9.29%
- Heart/blood ratio [38]: 7.6
- Heart/blood ratio [39]: 6.6
- Injected dose/g tissue [40]: 1.03%
- Heart/blood ratio [41]: 4.8

Structure (SMILES): O=C(O)CCCCCCCCC[Te]CCCCC/C=C/I
- Injected dose/g tissue [1]: 3.1%
- Injected dose/g tissue [2]: 3.8%
